Results as given in ChEMBL document CHEMBL4007453, “Identification of Non-Nucleoside Inhibitors of the Respiratory Syncytial Virus Polymerase Complex” (J Med Chem, 2017).
In brackets after ≈: the same amount, converted by molar mass.

How the values were obtained:
[1] = test system: Respiratory syncytial virus; assay: Inhibition of Respiratory syncytial virus-A2-L19F RNA-dependent RNA polymerase complex D489E mutant in human BEAS2B cells infected with Respiratory syncytial virus-A2-L19F by firefly luciferase reporter-based RSV minigenome assay; format: cell-based
[2] = Inhibition of recombinant mkate-tagged-Respiratory syncytial virus-A2-L19F RNA-dependent RNA polymerase D489E mutant in human BEAS2B cells infected with Respiratory syncytial virus-A2-L19F assessed as reduction in progeny release measured after 48 hrs postinfection by fluorescence assay based progeny virus yield-based dose-response assay; format: cell-based; details: BEAS-2B
Procedure, shortened: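 Cells in 12-well format infected with mKate-expressing recRSV-A2-L19F (MOI 0.05 particles/cell) in the presence of serial compound dilutions at 37°C. Cell-associated progeny harvested 48 h post-infection and released by one freeze/thaw cycle. Titres determined by TCID50 titration. Two repeats; EC50 derived by regression.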

[3] = Selectivity index, ratio of CC50 for human BEAS2B cells to EC50 for inhibition of recombinant mkate-tagged-Respiratory syncytial virus-A2-L19F RNA-dependent RNA polymerase complex D489E mutant in human BEAS2B cells infected with Respiratory syncytial virus-A2-L19F; format: toxicity, cell-based; details: read-out: Ratio CC50/EC50
Procedure, shortened: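 SI is CC50/EC50 in BEAS-2B cells. EC50 came from reporter RSV dose-response, 3-fold dilutions, top 10 µM. […] Both values from four-parameter variable-slope regression.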

BEAS-2B = assay: Cytotoxicity against human BEAS2B cells after 48 hrs by PrestoBlue staining based fluorescence assay; format: cell-based
Procedure, shortened: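 Uninfected BEAS-2B cells were exposed to compound for 48 h at 37°C. PrestoBlue was added and incubated 90 min at 37°C, then fluorescence was read (ex 560 nm, em 590 nm). Cytotoxic was defined as metabolic activity <70% of vehicle control. Highest concentration assessed for cytotoxicity was 90 µM, and CC50 came from four-parameter variable slope regression.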

[4] = Inhibition of recombinant Respiratory syncytial virus-A2-L19F RNA-dependent RNA polymerase complex D489E mutant transfected with firefly luciferase gene at SMASh domain in human BEAS2B cells infected with Respiratory syncytial virus-A2-L19F assessed as reduction in viral replication measured after […] by bioluminescence assay; format: cell-based; details: human respiratory syncytial virus, A2-L19F, BEAS-2B
Procedure, shortened: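 BEAS-2B cells (1.5×10^4/well) received 3-fold serial compound dilutions prepared in three repeats (top concentration 10 µM) and were infected with firefly-luciferase/SMASh reporter RSV-A2-L19F D489E (MOI 0.1). Luminescence was converted to % inhibition against four-replicate positive and negative controls per plate. EC50 came from four-parameter variable-slope regression.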

Liver [5] = assay: Drug level in mouse liver microsomes treated with at 1 uM GRP-74915 by LC-MS analysis; format: ADME, microsome
[6] = Aqueous solubility of the compound in citrate buffer at pH 3 after 90 mins by laser nephelometric method; format: physicochemical
Procedure, shortened: (§1)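 Stocks of 30 mg/mL in DMSO were serially diluted in DMSO, then into buffer to final 300 down to 1.5 µg/mL at 1% final DMSO. Diluent was PBS for pH 7.4 and citrate buffer for pH 3 and 5. Plates stood 90 min at ambient temperature. Forward-scatter laser nephelometry gave the concentration at which precipitation began.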

[7] = Aqueous solubility of the compound in phosphate buffered saline at pH 7.4 after 90 mins by laser nephelometric method; format: physicochemical; procedure, shortened: as §1
[8] = Aqueous solubility of the compound in citrate buffer at pH 5 after 90 mins by laser nephelometric method; format: physicochemical; procedure, shortened: as §1
[9] = Retention time of the compound at 80 uM by LC-MS analysis
Liver [10] = assay: Half life in human liver microsomes at 1 uM by LC-MS analysis; format: ADME, microsome
Procedure, shortened: (§2)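 Test article at 1 µM final was incubated in triplicate at 37°C with shaking (150 rpm) with mouse or human liver S9 or microsomes (0.5 mg total protein), with Phase I oxidation and Phase II glucuronidation cofactors. Cofactor-free and microsome-free controls were run, sampled only at 0 and 120 min. Other sampling was at 0, 15, 30, 60 and 120 min into organic internal standard solution.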

Liver [11] = assay: Drug metabolism in mouse liver microsomes assessed as metabolite M4 formation at 80 uM after 2 hrs by LC-MS analysis; format: ADME, microsome
Procedure, shortened: (§3)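 Metabolite identification used 80 µM test article incubated in triplicate with mouse liver microsomes (0.5 mg total protein) plus Phase I oxidation and Phase II glucuronidation cofactors, at 37°C with shaking at 150 rpm. Aliquots were taken at 0, 15, 30, 60 and 120 min and mixed with organic internal standard solution.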

Liver [12] = assay: Drug metabolism in mouse liver microsomes assessed as metabolite M1 formation at 80 uM after 2 hrs by LC-MS analysis; format: ADME, microsome; procedure, shortened: as §3
Liver [13] = assay: Half life in mouse liver microsomes at 1 uM in presence of NADPH by LC-MS analysis; format: ADME, microsome; procedure, shortened: as §2
Liver [14] = assay: Half life in mouse liver S9 fraction at 1 uM by LC-MS analysis; format: ADME, tissue-based; details: s9, 1 µM; procedure, shortened: as §2
Liver [15] = assay: Drug metabolism in mouse liver microsomes assessed as metabolite M2 formation at 80 uM after 2 hrs by LC-MS analysis; format: ADME, microsome; procedure, shortened: as §3
Liver [16] = assay: Stability in mouse liver microsomes at 1 uM in absence of NADPH after 2 hrs by LC-MS analysis; format: ADME, microsome; procedure, shortened: as §2
Liver [17] = assay: Drug metabolism in mouse liver microsomes assessed as metabolite M3 formation at 80 uM after 2 hrs by LC-MS analysis; format: ADME, microsome; procedure, shortened: as §3

Structure (SMILES)	selectivity ratio [3]	CC50 (BEAS-2B) [µM]	EC50 [4] [µM]	also measured
Cn1c(=O)n(C)c2cc(Cn3cnc(-c4ccccc4)c3C3CC3)ccc21				inhibition [1]: Dose-dependent effect; EC50 [2]: 0.17 µM
Cc1coc(C(=O)N2CCCn3nc(C(=O)Nc4ccccc4)cc3C2)c1C	13	30	2.25	
O=C(Nc1ccccc1)c1cc2n(n1)CCCN(S(=O)(=O)c1ccco1)C2			> 10	
Cc1c(C(=O)N2CCCn3nc(C(=O)Nc4ccccc4)cc3C2)oc2ccccc12			10	
Cc1ccccc1NC(=O)c1cc2n(n1)CCCN(C(=O)c1occc1C)C2	8	1.1	0.14	
Cc1ccoc1C(=O)N1CCCn2cc(C(=O)Nc3ccccc3)cc2C1	> 28	> 90	3.19	
COc1ccc(NC(=O)c2cc3n(n2)CCCN(C(=O)c2occc2C)C3)cc1	281	90	0.32	
Cc1ccoc1C(=O)N1CCCn2nc(C(=O)Nc3ccc(F)cc3F)cc2C1	83	5	0.06	
Cc1ccoc1C(=O)N1CCCn2nc(C(=O)Nc3cncnc3)cc2C1			> 10	
O=C(Nc1ccccc1)c1cc2n(n1)CCCN(C(=O)c1occ3c1CCC3)C2		10	10	
Cc1ccoc1C(=O)N1CCCn2nc(C(=O)Nc3ccc(F)cc3)cc2C1	273	90	0.33	
Cc1cccc(NC(=O)c2cc3n(n2)CCCN(C(=O)c2occc2C)C3)c1	12	3.3	0.28	
O=C(Nc1ccccc1F)c1cc2n(n1)CCCN(C(=O)c1ccco1)C2	12	3.7	0.32	
Cc1ccoc1C(=O)N1CCCn2nc(C(=O)O)cc2C1				Drug metabolism (Liver [5]): Metabolite_Detected
Cc1ccoc1C(=O)N1CCCn2nc(C(=O)NCc3ccccc3)cc2C1	42	50	1.2	
O=C(Nc1ccccc1)c1cc2n(n1)CCCN(C(=O)c1occc1C(F)(F)F)C2	6	30	5.4	
Cc1cc(C)c(C(=O)N2CCCn3nc(C(=O)Nc4ccccc4)cc3C2)o1		2.6	0.96	
Cc1ccoc1C(=O)N1CCCn2nc(C(=O)N(C)c3ccccc3)cc2C1	> 9	> 90	10	solubility kinetic at 1.5 h [6]: 20 µg/mL (≈ 52.8 µM); solubility kinetic at 1.5 h [7]: 58 µg/mL (≈ 153 µM); solubility kinetic at 1.5 h [8]: 25 µg/mL (≈ 66.1 µM)
Cc1coc(C(=O)N2CCCn3nc(C(=O)Nc4ccccc4)cc3C2)c1			> 10	
Cc1ccc(NC(=O)c2cc3n(n2)CCCN(C(=O)c2occc2C)C3)cc1	73	30	0.41	
O=C(Nc1ccccc1)c1cc2n(n1)CCCN(C(=O)c1occc1Cl)C2	39	30	0.76	
O=C(Nc1ccccc1)c1cc2n(n1)CCCN(C(=O)c1ccncn1)C2			> 10	

Structure (SMILES)	selectivity ratio [3]	CC50 (BEAS-2B) [µM]	EC50 [4] [µM]	also measured
Cc1ccoc1C(=O)N1CCCn2nc(S(=O)(=O)Nc3ccccc3)cc2C1			> 10	
Cc1ccoc1C(=O)N1CCCn2nc(CNc3ccccc3)cc2C1	20	10	0.5	
Cc1ccoc1C(=O)N1CCCn2nc(C(=O)Nc3ccncn3)cc2C1	11	16.6	1.53	
Cc1nc2ccccn2c1CN(C)C(=O)c1cc(COc2ccc(F)cc2F)on1				inhibition [1]: Dose-dependent effect; EC50 [2]: 0.05 µM
CCc1ccoc1C(=O)N1CCCn2nc(C(=O)Nc3ccccc3)cc2C1	14	10	0.73	
COc1cc(N2CCCC(CO)(Cc3cccc(Cl)c3)C2)ncn1 (stereo not drawn)				inhibition [1]: Dose-dependent effect; EC50 [2]: 0.13 µM
Cc1ccc(C(=O)N2CCCn3nc(C(=O)Nc4ccccc4)cc3C2)o1			> 10	
COc1cccc(NC(=O)c2cc3n(n2)CCCN(C(=O)c2occc2C)C3)c1	56	30	0.54	
Cc1ccoc1C(=O)N1CCCn2nc(NC(=O)c3ccccc3)cc2C1			> 10	
Cc1ccoc1C(=O)N1CCn2nc(C(=O)Nc3ccccc3)cc2C1			> 10	
Cc1ccoc1C(=O)N1CCCn2nc(NS(=O)(=O)c3ccccc3)cc2C1			> 10	
Cc1ccoc1C(=O)N1CCCn2nc(C(=O)Nc3cccc(F)c3)cc2C1	143	30	0.21	
COc1ccccc1NC(=O)c1cc2n(n1)CCCN(C(=O)c1occc1C)C2	11	3.3	0.31	solubility kinetic at 1.5 h [6]: 48 µg/mL (≈ 122 µM); solubility kinetic at 1.5 h [7]: 28 µg/mL (≈ 71 µM); solubility kinetic at 1.5 h [8]: 43 µg/mL (≈ 109 µM)
Cc1ccoc1CN1CCCn2nc(C(=O)Nc3ccccc3)cc2C1			> 10	
O=C(Nc1ccccc1)c1cc2n(n1)CCCN(C(=O)c1ccco1)C2			7.1	
O=C(Nc1ccccc1)c1cc2n(n1)CCCN(C(=O)c1occc1-c1ccccc1)C2			> 10	
Cc1ccoc1C(=O)N1CCCn2nc(C(=O)Cc3ccccc3)cc2C1	79	5.5	0.07	solubility kinetic at 1.5 h [6]: < 15 µg/mL; Retention time [9]: 12.9 min; t1/2 (Liver [10]): 42 min; solubility kinetic at 1.5 h [7]: 18 µg/mL (≈ 49.5 µM); Drug metabolism (Liver [11]): Metabolite_Detected; solubility kinetic at 1.5 h [8]: 18 µg/mL (≈ 49.5 µM); Drug metabolism (Liver [12]): Metabolite_Detected; t1/2 (Liver [13]): 20 min; t1/2 (Liver [14]): 20 min; Drug metabolism (Liver [15]): Metabolite_Detected; Stability (Liver [16]): Stable; Drug metabolism (Liver [17]): Metabolite_Detected
Cc1cc(C(=O)N2CCCn3nc(C(=O)Nc4ccccc4)cc3C2)oc1C			> 10	
Cc1ccsc1C(=O)N1CCCn2nc(C(=O)Nc3ccccc3)cc2C1			> 10	
Cc1cc[nH]c1C(=O)N1CCCn2nc(C(=O)Nc3ccccc3)cc2C1			> 10	
CC(C)c1cc(C(=O)NCc2noc(-c3cccs3)n2)n(C)n1				inhibition [1]: Dose-dependent effect; EC50 [2]: 0.03 µM
Cc1ccn(C)c1C(=O)N1CCCn2nc(C(=O)Nc3ccccc3)cc2C1			> 10	
